The source of these data is ChEMBL document CHEMBL4219124, “Alleviating CYP and hERG liabilities by structure optimization of dihydrofuran-fused tricyclic benzo[d]imidazole series - Potent, selective and orally efficacious microsomal prostaglandin E synthase-1 (mPGES-1) inhibitors: Part-2” (Bioorg Med Chem Lett, 2018).

A short description of data set [1]: Metabolic stability in guinea pig liver microsomes assessed as parent compound remaining at 1 uM after 60 mins in presence of NADPH by LC-MS/MS analysis. The following applies: read-out: Stability. The class given is ADME, Cavia porcellus, microsome. The method in brief: (§1)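 Compound incubated 60 min at 37 °C with human, rat or guinea pig liver microsomes; percent parent remaining, triplicates.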

The target in data set [2] is T1, Prostaglandin E synthase (Homo sapiens, UniProt O14684).
T1 sequence (O14684 whole entry): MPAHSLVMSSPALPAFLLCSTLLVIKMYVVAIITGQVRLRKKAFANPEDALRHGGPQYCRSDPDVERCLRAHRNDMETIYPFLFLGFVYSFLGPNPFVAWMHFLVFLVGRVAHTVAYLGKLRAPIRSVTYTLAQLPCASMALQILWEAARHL
The experiment in a line: Inhibition of mPGES1 in human whole blood assessed as reduction in LPS-induced PGE2 production measured after 20 to 24 hrs.

Data set [3] in a line: Metabolic stability in human liver microsomes assessed as parent compound remaining at 1 uM after 60 mins in presence of NADPH by LC-MS/MS analysis. The class given is ADME, microsome. The following applies: read-out: Stability. An outline of the steps: as §1
Data set [4] deals with T2, CYP1A2 (Homo sapiens, UniProt P05177).
T2 sequence (P05177 whole entry): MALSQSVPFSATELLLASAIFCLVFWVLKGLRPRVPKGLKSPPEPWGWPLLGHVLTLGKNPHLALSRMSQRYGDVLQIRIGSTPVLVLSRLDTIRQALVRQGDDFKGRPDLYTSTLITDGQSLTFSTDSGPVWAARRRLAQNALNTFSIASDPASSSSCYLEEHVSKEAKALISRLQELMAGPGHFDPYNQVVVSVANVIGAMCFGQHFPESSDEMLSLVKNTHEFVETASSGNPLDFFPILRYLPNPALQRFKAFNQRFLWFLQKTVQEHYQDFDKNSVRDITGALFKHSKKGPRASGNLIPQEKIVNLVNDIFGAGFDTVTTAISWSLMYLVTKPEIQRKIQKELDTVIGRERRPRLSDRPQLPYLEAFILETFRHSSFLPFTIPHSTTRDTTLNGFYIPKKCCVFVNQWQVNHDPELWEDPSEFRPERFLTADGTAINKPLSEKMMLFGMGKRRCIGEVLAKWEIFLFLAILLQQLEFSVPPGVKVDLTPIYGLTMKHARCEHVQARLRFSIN
In words: Inhibition of CYP1A2 in human liver microsomes at 10 uM after 20 mins in presence of NADPH by LC-MS/MS analysis. The data set is classed as ADME. The method in brief: (§2)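 Percent inhibition of each CYP isoform by test compound at 10 µM, compared with a no-inhibitor control. Run in triplicate.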

The target of data set [5] is CYP2C9 (Homo sapiens, UniProt P11712). The experiment in a line: Inhibition of CYP2C9 in human liver microsomes at 10 uM after 20 mins in presence of NADPH by LC-MS/MS analysis. The data set is classed as ADME. The method in brief:
as §2

Data set [6] deals with CYP2D6 (Homo sapiens, UniProt P10635). In words: Inhibition of CYP2D6 in human liver microsomes at 10 uM after 20 mins in presence of NADPH by LC-MS/MS analysis. The data set is classed as ADME. The following applies: liver microsomes. An outline of the steps:
as §2

The target in data set [7] is T1, Prostaglandin E synthase. The experiment in a line: Inhibition of recombinant human mPGES1 expressed in CHO cells assessed as reduction in PGE2 production using PGH2 as substrate incubated for 10 mins followed by substrate addition measured for 1 min. The data set is classed as cell-based.
The target of data set [8] is CYP2C19 (Homo sapiens, UniProt P33261). The experiment in a line: Inhibition of CYP2C19 in human liver microsomes at 10 uM after 40 mins in presence of NADPH by LC-MS/MS analysis. The data set is classed as ADME. The method in brief:
as §2

The nature of data set [9]: Metabolic stability in rat liver microsomes assessed as parent compound remaining at 1 uM after 60 mins in presence of NADPH by LC-MS/MS analysis. The data set is classed as ADME, microsome. The following applies: read-out: Stability. An outline of the steps:
as §1

Data set [10] deals with T1, Prostaglandin E synthase. In words: Inhibition of mPGES1 in human A549 cells assessed as reduction in IL-1beta-induced PGE2 production preincubated for 30 mins followed by incubation with IL-1beta for 16 to 20 hrs measured after 10 mins by HTRF assay. The data set is classed as cell-based.
Data set [11] concerns the target CYP3A4 (Homo sapiens, UniProt P08684). In words: Inhibition of CYP3A4 in human liver microsomes at 10 uM after 20 mins in presence of NADPH by LC-MS/MS analysis. The data set is classed as ADME. The method in brief: as §2
The nature of data set [12]: Protein binding in human plasma at 10 uM after 5 hrs by equilibrium dialysis based LC-MS/MS analysis. The data set is classed as ADME, cell-free. The following applies: read-out: PPB (converted). The method in brief:
(§3)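 Equilibrium dialysis at 10 μM compound; result expressed as percent bound.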

A short description of data set [13]: Protein binding in guinea pig plasma at 10 uM after 5 hrs by equilibrium dialysis based LC-MS/MS analysis. The following applies: read-out: PPB (converted). The data set is classed as ADME, cell-free, Cavia porcellus. The method in brief:
as §3

The target of data set [14] is hERG (KCNH2) (Homo sapiens, UniProt Q12809). In words: Inhibition of human ERG at 10 uM by patch clamp assay relative to control. The method in brief:
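hERG current measured by patch clamp with test compound at 10 µM; result given as % inhibition.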

Sequence of CYP2C19 (P33261 whole entry): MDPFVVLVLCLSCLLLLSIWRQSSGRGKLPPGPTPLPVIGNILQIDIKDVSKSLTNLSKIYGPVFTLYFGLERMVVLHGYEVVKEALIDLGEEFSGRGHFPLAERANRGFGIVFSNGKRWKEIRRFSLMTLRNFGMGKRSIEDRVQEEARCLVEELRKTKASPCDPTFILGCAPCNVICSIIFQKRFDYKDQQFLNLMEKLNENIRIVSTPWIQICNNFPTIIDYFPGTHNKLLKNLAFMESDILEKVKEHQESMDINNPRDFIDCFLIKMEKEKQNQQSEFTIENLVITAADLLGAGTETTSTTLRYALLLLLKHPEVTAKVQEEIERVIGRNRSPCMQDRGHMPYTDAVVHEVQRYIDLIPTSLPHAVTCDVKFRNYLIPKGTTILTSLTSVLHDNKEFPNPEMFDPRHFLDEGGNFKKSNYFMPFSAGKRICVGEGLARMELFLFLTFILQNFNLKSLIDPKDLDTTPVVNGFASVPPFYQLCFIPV
Sequence of CYP2D6 (P10635 whole entry): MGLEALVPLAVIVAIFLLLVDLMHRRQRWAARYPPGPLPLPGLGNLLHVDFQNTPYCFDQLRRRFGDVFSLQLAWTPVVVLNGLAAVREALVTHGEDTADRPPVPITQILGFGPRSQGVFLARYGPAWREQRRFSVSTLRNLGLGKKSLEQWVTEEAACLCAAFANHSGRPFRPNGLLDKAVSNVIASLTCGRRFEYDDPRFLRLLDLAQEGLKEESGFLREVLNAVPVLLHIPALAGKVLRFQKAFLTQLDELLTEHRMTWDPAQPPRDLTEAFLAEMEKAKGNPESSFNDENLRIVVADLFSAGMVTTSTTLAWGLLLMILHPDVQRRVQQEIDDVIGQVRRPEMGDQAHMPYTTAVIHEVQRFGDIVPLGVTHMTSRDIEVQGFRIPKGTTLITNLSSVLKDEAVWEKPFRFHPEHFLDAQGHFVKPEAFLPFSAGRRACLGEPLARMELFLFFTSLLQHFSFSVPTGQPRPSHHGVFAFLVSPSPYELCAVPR
Sequence of CYP3A4 (P08684 whole entry): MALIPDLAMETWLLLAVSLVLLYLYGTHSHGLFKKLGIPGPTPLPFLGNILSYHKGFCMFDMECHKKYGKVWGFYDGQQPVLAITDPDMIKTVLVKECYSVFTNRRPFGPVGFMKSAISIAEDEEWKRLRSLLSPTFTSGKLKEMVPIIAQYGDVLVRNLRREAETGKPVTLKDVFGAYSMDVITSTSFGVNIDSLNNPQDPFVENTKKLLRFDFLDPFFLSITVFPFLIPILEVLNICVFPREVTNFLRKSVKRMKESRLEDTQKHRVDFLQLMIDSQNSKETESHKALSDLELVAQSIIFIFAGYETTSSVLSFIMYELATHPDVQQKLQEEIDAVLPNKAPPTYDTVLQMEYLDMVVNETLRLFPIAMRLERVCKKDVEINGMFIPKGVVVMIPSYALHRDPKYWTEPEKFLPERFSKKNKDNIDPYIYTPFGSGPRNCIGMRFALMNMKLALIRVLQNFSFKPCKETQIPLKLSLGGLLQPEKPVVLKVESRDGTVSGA
Sequence of CYP2C9 (P11712 whole entry): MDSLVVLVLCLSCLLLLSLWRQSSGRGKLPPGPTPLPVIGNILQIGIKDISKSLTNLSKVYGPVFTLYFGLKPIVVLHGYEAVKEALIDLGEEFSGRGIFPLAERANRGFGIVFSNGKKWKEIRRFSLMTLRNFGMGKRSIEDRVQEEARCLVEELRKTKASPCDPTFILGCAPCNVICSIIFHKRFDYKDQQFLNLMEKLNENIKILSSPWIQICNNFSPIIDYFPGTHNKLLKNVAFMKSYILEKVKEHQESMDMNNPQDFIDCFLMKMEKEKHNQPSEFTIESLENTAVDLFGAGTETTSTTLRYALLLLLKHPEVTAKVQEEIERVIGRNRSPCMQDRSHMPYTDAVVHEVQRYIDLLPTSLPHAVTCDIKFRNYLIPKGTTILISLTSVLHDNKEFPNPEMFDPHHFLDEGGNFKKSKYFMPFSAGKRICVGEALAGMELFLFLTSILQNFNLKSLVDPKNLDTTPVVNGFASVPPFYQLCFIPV
Sequence of hERG (KCNH2) (Q12809 whole entry): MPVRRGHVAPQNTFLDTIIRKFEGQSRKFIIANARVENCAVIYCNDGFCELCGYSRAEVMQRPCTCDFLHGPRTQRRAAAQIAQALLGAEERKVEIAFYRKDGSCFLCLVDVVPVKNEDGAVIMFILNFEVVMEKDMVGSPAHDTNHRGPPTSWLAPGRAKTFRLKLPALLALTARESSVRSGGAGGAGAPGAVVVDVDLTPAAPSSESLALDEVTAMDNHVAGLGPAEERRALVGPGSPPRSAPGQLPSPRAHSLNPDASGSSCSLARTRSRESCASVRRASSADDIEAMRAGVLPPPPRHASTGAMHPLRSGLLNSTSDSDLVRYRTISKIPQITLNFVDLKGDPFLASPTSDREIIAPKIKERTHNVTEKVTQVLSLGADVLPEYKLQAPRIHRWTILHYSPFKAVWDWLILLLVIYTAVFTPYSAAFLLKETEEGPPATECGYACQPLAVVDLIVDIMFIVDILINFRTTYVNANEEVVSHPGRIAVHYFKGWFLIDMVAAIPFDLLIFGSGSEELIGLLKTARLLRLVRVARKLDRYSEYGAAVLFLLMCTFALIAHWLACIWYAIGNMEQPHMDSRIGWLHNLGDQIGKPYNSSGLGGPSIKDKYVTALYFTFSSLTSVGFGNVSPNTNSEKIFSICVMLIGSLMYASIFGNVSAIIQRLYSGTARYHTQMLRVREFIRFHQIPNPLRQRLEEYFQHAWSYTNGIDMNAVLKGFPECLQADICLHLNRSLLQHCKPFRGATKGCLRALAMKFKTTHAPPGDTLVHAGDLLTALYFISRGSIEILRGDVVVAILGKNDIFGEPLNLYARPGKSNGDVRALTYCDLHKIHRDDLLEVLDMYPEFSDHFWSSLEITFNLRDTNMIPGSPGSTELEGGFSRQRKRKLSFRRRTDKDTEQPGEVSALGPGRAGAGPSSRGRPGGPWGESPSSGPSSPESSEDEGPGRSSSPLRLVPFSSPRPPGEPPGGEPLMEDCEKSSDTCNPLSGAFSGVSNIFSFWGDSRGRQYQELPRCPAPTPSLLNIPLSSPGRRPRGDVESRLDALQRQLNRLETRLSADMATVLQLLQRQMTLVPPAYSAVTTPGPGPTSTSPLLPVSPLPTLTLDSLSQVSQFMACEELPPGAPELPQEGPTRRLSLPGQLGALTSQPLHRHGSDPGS

On to `CC1(C)Cc2c(c(C(=O)Nc3cc(C4CC4)ccc3F)cc3nc(Nc4c(F)cccc4Cl)[nH]c23)O1`, for which the remaining at 1 h, 1 µM was determined as 93% in [1], 100% in [3] and 93% in [9]. Moreover, the IC50 in data set [2] turned out to be 1380 nM; in data set [7], 3.6 nM; in data set [10], 6 nM. The inhibition at 20 min, 10 µM in data set [4] was 36%; in data set [5], 42%; in data set [6], 7%; in data set [11], -12%. Also, the inhibition at 40 min, 10 µM in data set [8] came to 22%.

For `CC1(C)Cc2c(c(C(=O)Nc3ccc(C(F)(F)F)cc3F)cc3nc(Nc4c(F)cccc4Cl)[nH]c23)O1`, the remaining at 1 h, 1 µM in data set [1] was 80%; in data set [3] it was 100%. The IC50 came to 570 nM in data set [2], 3.1 nM in data set [7] and 9.6 nM in data set [10]. The fraction unbound at 5 h, 10 µM in data set [12] and in data set [13] was under 0.005 each time. The inhibition at 20 min, 10 µM in [5] was determined as 39%; in data set [11], 37%. The inhibition at 40 min, 10 µM in data set [8] worked out at 16%.

On to `Cn1c(Nc2c(F)cccc2Cl)nc2cc(C(=O)Nc3ccc(C(F)(F)F)cc3)c3c(c21)CC(C)(C)O3`, for which the remaining at 1 h, 1 µM in [1] turned out to be 68%; in data set [3], 100%; in data set [9], 68%. The inhibition at 20 min, 10 µM in [4] was 34%; in data set [5], 44%; in data set [6], -5%. Further, in data set [8], the inhibition at 40 min, 10 µM is -7%.

Take `Cc1cccc(Cl)c1Nc1nc2cc(C(=O)Nc3cc(C4CC4)ccc3F)c3c(c2[nH]1)CC(C)(C)O3`: the remaining at 1 h, 1 µM in [1] came to 55%; in data set [3] it was 93%; in data set [9], 89%. Besides, the IC50 was found to be 447 nM in data set [2] and 10 nM in data set [7]. In addition, the inhibition at 20 min, 10 µM in data set [4] is 14%; in [5], 12%; in [6] it was 31%; in [11] it was -13%. Moreover, the inhibition at 40 min, 10 µM in data set [8] is 24%.

In the case of `CC1(C)Cc2c(c(C(=O)Nc3cc(C4CC4)ccc3F)cc3nc(Nc4c(Cl)cccc4Cl)[nH]c23)O1`, the remaining at 1 h, 1 µM turned out to be 74% in [1], 95% in data set [3] and 92% in data set [9]. The results for the IC50 in data set [2], in data set [7] and in data set [10] were 197 nM, 16 nM and 3.2 nM, respectively. Also, the inhibition at 20 min, 10 µM in data set [4] came out at 14%; in data set [5], 26%; in [6], 5%; in data set [11], 21%. Besides, the inhibition at 40 min, 10 µM in [8] worked out at 10%.

For `CC1(C)Cc2c(c(C(=O)Nc3cc(C(F)F)ccc3F)cc3nc(Nc4c(F)cccc4Cl)[nH]c23)O1`, the remaining at 1 h, 1 µM in [1] stood at 68%; in data set [3] it was 88%; in data set [9], 86%. In addition, the results for the IC50 in data set [2], in data set [7] and in data set [10] were 336 nM, 9.2 nM and 6.3 nM, respectively. Also, the fraction unbound at 5 h, 10 µM in [12] was 0.0018; in data set [13], 0.005. The inhibition at 20 min, 10 µM in [4] was 31%; in data set [5], 42%; in data set [6] it was -1%; in [11], 4%. The inhibition at 40 min, 10 µM in data set [8] was found to be 22%.

For `Cc1ccc(NC(=O)c2cc3nc(Nc4c(F)cccc4Cl)n(C)c3c3c2OC(C)(C)C3)c(F)c1`, the remaining at 1 h, 1 µM in [1] was 58%; in [3], 68%; in [9], 71%. For the same molecule, the IC50 in [2] came to 177 nM; in data set [7], 16 nM; in data set [10], 3.1 nM. Also, the fraction unbound at 5 h, 10 µM in data set [12] and in data set [13] was under 0.005 each time. The inhibition at 20 min, 10 µM in data set [4] worked out at 26%; in [5], 52%; in data set [6], 14%; in data set [11], 23%. Besides, in data set [14], the inhibition at 10 µM was 12.8%. In data set [8], the inhibition at 40 min, 10 µM came to 24%.

Turning to `Cn1c(Nc2c(F)cccc2Cl)nc2cc(C(=O)Nc3ccc(C4CC4)cc3)c3c(c21)CC(C)(C)O3`, the remaining at 1 h, 1 µM was 51% in [1], 97% in data set [3] and 96% in data set [9]. Moreover, the values for the IC50 in data set [2], in data set [7] and in data set [10] were 350 nM, 4.9 nM and 4.3 nM, respectively. In addition, the inhibition at 20 min, 10 µM in data set [4] worked out at 41%; in data set [5], 47%; in data set [6], 25%; in [11] it was 19%. The inhibition at 40 min, 10 µM in data set [8] is 24%.

For the molecule `Cn1c(Nc2c(F)cccc2Cl)nc2cc(C(=O)Nc3ccc(C(F)(F)F)cn3)c3c(c21)CC(C)(C)O3`, the remaining at 1 h, 1 µM in data set [1] was found to be 69%; in data set [3] it was 58%; in [9], 66%. The IC50 came out at 673 nM in data set [2], 12 nM in data set [7] and 4 nM in [10]. Further, the figures for the fraction unbound at 5 h, 10 µM in data set [12] and in [13] were 0.0015 and 0.0035, respectively. Also, the inhibition at 20 min, 10 µM was found to be 14% in data set [4], 52% in data set [5], 3% in data set [6] and 17% in data set [11]. Besides, the inhibition at 40 min, 10 µM in [8] is 10%.

With `CC1(C)Cc2c(c(C(=O)Nc3ccc(C(F)(F)F)cn3)cc3nc(Nc4c(F)cccc4Cl)[nH]c23)O1`, the half-inhibitory concentration (IC50) amounted to 955 nM in data set [2], 25 nM in [7] and 14 nM in [10].

With `Cc1cccc(Cl)c1Nc1nc2cc(C(=O)Nc3ccc(C(F)(F)F)cc3)c3c(c2[nH]1)CC(C)(C)O3`, the figures for the remaining at 1 h, 1 µM in [1] and in data set [3] were 62% and 100%, respectively. Moreover, the IC50 came to 337 nM in data set [2], 14 nM in [7] and 11 nM in [10]. For the same molecule, the fraction unbound at 5 h, 10 µM in data set [12] and in data set [13] was under 0.005 throughout. Moreover, the inhibition at 20 min, 10 µM in [4] was determined as 25%; in [5], 46%; in data set [6] it was 6%; in data set [11], 34%. Further, the inhibition at 40 min, 10 µM in data set [8] came to 19%.

With `Cc1cccc(Cl)c1Nc1nc2cc(C(=O)Nc3ccc(C(F)(F)F)cn3)c3c(c2[nH]1)CC(C)(C)O3`, the figures for the IC50 in data set [7] and in [10] were 32 nM and 27 nM, respectively.

Take `Cc1cccc(Cl)c1Nc1nc2cc(C(=O)Nc3ccc(F)c(C(F)(F)F)c3)c3c(c2[nH]1)CC(C)(C)O3`: the remaining at 1 h, 1 µM came to 80% in [1], 95% in data set [3] and 97% in data set [9]. Moreover, the IC50 in [2] worked out at 876 nM; in data set [7], 5.4 nM; in data set [10], 10 nM. The inhibition at 20 min, 10 µM in data set [5] was 47%; in data set [11], 30%. For the same molecule, the inhibition at 40 min, 10 µM in data set [8] is 31%.
